The values below come from paper PMC11913021 (Journal of Medicinal Chemistry, 2024).

The subject of one data set is KRAS. The data set is described as follows: RAS activation assay in KRAS-transfected cells. Type of data set: cell-based. The method in brief: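 Cells treated with test compound for 24 h and lysed with protease inhibitor, then spun at 13,000 rpm for 10 min at 4 °C. Lysate (800 μg) was incubated overnight at 4 °C with GST-Raf1-RBD beads and washed three times. Bound RAS-GTP was eluted in SDS buffer, heated at 100 °C for 5 min, and immunoblotted for RAS.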

Data set [1] has as its system A549 cells. The data set is described as follows: In vitro phagocytosis assay. Type of data set: cell-based, human. Conditions: A549 cocultured with PMA-activated THP-1. The gist of the method: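 A549 cells treated with test compound for 48 h in RPMI with 10% FBS, then labelled with 1 μM CFSE. THP-1 cells were differentiated with PMA for 36 h, and 5 × 10^5 were co-incubated with equal CFSE-labelled cells in serum-free RPMI for 2 h. After Fc block and PerCP-Cy5.5 anti-CD11b staining (20 min, 4 °C), CFSE+CD11b+ cells were counted by flow cytometry in at least three independent experiments.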

The subject of data set [2] is A549 cells. The data set is described as follows: Colony-forming assay. Type of data set: cell-based. The method in brief:
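Cells seeded at 500–1,000 per well; test compound added 48 h after seeding, with 48 h exposure. Medium was changed every 3 days and cultures kept 10 days. Colonies were fixed in 4% PFA for 20 min, stained with crystal violet for 30 min, and counted by image analysis.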

For a further data set, the system named is PLD. The data set is described as follows: PLD activity inhibition in A549 cells. The data set is classed as cell-based. Particulars: read-out: IC50 for PLD inhibition.
Another data set relates to CD24, CD47, PD-L1, CRT. Kind of data set: Flow cytometry of “don’t eat-me” and “eat-me” signals in A549 cells. The data set is classed as cell-based.
For data set [3], the system named is A549 cells. Kind of data set: Ki67 staining proliferation assay. The data set is classed as cell-based.
The test system of another data set is LLC lung cancer cells. Kind of data set: LLC tumor model in immune-deficient nude mice. Type of data set: in vivo, mouse. Conditions: immune-deficient nude mice injected with LLC cells.
Data set [4] deals with A549 cells. Kind of data set: Transwell migration and invasion assay. Type of data set: cell-based. The gist of the method: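 Cells at 5 × 10^4 cells/ml in serum-free medium placed in 8 μm pore transwell chambers; for invasion the chambers were Matrigel-precoated. After 24 h, non-migrated cells were swabbed off. Cells on the underside were fixed in 4% PFA for 20 min, stained with crystal violet for 10 min, and counted by light microscopy.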

For data set [5], the target named is T1, PLD1 (Homo sapiens, UniProt Q13393).
T1 sequence (Q13393 1-1074): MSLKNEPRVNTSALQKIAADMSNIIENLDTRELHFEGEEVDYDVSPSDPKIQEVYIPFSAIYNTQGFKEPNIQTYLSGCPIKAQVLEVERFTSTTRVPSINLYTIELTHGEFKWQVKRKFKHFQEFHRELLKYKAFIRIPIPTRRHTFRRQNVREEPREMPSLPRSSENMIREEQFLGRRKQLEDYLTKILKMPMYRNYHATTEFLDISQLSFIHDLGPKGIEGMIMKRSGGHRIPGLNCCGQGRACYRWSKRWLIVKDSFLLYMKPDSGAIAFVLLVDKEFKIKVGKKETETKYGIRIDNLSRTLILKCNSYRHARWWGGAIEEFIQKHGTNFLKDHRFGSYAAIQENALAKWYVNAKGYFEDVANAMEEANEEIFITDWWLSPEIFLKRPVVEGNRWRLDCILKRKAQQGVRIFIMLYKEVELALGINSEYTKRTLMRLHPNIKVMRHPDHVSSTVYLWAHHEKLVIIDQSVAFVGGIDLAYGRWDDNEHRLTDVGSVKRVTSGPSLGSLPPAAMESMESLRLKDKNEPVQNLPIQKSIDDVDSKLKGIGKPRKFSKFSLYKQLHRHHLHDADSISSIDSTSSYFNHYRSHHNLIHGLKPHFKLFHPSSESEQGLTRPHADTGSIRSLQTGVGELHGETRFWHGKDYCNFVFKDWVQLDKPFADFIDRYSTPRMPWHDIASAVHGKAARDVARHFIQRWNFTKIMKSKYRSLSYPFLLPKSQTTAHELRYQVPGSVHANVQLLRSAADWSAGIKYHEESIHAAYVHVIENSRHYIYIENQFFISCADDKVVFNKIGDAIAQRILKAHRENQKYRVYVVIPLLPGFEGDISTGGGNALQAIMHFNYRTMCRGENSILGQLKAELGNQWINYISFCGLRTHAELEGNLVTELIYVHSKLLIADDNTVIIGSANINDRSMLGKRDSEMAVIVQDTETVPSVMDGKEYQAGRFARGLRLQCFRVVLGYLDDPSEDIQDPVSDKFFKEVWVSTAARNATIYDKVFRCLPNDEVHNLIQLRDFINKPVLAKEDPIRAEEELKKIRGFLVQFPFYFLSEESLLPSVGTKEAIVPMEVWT
Kind of data set: Drug affinity responsive target stability. Type of data set: binding. Conditions: DARTS with immunoblotting. The method in brief: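 A549 cells lysed in buffer with protease and phosphatase inhibitors. Cleared supernatant incubated with test compound for 1 h at RT, then digested with Pronase for 10 min at RT. Digestion stopped with SDS loading buffer and boiling at 100 °C for 5 min. PLD1 was detected by immunoblot, with β-tubulin as control.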

Data set [6] relates to EGFR-RAS-mediated signaling pathways. The data set is described as follows: Immunoblot of RAS downstream molecules in EGF-stimulated A549 cells. Type of data set: cell-based. The method in brief:
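Lysates made in passive buffer with protease and phosphatase inhibitor cocktail, boiled 5 min, then separated by SDS-PAGE and transferred to PVDF. Membranes blocked in TBS-T with 5% BSA and probed overnight at 4 °C for phospho- and total Akt, ERK and IκBα. HRP-conjugated secondary antibodies and chemiluminescence were used for detection.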

In data set [7] the target is T1, PLD1. Kind of data set: PLD activity in PLD1-overexpressing A549 cells. The data set is classed as cell-based.
The test system of data set [8] is A549 cells. The data set is described as follows: Cell apoptosis assay. The data set is classed as cell-based. Particulars: flow cytometry and caspase-3 activity assay. The method in brief:
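Apoptosis detected by Annexin V-FITC staining and flow cytometry. For caspase-3, cells were grown to about 40% density and given test compound, or the inhibitor Ac-DEVD-CHO, at 10 μM for 48 h. After a PBS wash, 1 μM NucView 488 caspase-3 substrate was added for 30 min at RT, then 1 μM Hoechst 33342. Both fluorescences were read on a plate reader.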

The nature of data set [9]: Body weight of normal C57BL/6 mice without cancer cells. The data set is classed as in vivo, mouse. Particulars: oral, C57BL/6 without cancer cells, vs untreated.

With “N-(3,5-Bis(trifluoromethyl)phenyl)-3-(1H-indol-3-yl)propanamide [3r]”, in the data set on KRAS, the KRAS activation entry is reported as “inhibited”. Further, in the data set with A549 cells [1], the “CD11b^+CFSE^+ macrophages (phagocytosis)” value was “significantly increased”. Moreover, the colony formation result with A549 cells [2] is on record as “significantly inhibited”. Also, the IC50 in the data set with PLD worked out at 1970 nM. For the same substance, in the data set on CD24, CD47, PD-L1, CRT, the “expression of “don’t eat-me” signals” value is “reduced” and the “expression of “eat-me” signals” value was “enhanced”. Further, the Ki67-positive proliferation entry with A549 cells [3] is reported as “significantly inhibited”. The tumor formation entry in the data set with LLC lung cancer cells is on record as “significantly suppressed”. For the same substance, in the data set with A549 cells [4], the invasion entry is on record as “significantly inhibited” and the migration result is recorded as “significantly inhibited”. The “stability of PLD1 against Pronase” value at PLD1 [5] is “increased stability”. Moreover, the “phospho-Akt, phospho-ERK, and phospho-IkBα levels” value in [6] is listed as “markedly reduced”. Also, the PLD1 activity result on PLD1 [7] is given as “selectively suppressed”. For the same substance, the “apoptosis of A549 cells” value in the data set with A549 cells [8] is given as “induced”. In [9], the “weight of the normal mice” value is recorded as “no effect”.
